Laboratory results from ChEMBL document CHEMBL1136298, “Synthesis of novel C2 and C2-C8 linked pyrrolo[2,1-c][1,4]benzodiazepine-naphthalimide hybrids as DNA-binding agents” (2003).

Tests used:
CCRF-CEM = experiment: In vitro cytotoxic activity against leukemia CCRF-CEM cell line; type: functional; settings: Homo sapiens
NCI-H460 = experiment: In vitro anticancer activity against lung NCI-H460 cell line; type: functional, Homo sapiens
Outline: (§1)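 Primary screen in a three-cell-line panel of MCF7 (breast), NCI-H460 (lung) and SF-268 (CNS), with each compound tested as one dose at 10⁻⁴ molar.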

MCF7 = experiment: In vitro anticancer activity against breast MCF-7 cell line; type: functional, Homo sapiens; outline: as §1
MOLT-4 = experiment: In vitro cytotoxic activity against MOLT-4 cell line; settings: Homo sapiens
SNB-19 = experiment: In vitro cytotoxic activity against central nervous system (CNS) SNB-19 cell line; type: functional; settings: Homo sapiens
SR = experiment: In vitro cytotoxic activity against SR cell line; type: functional; settings: Homo sapiens
HL-60 = experiment: In vitro cytotoxic activity against HL60 (TB) cell line; type: functional; settings: Homo sapiens
SF-268 = experiment: In vitro anticancer activity against SF-268 (CNS) cell line; type: functional, Homo sapiens; outline: as §1
T47D = experiment: In vitro cytotoxic activity against breast T-47D cell line; type: functional; settings: Homo sapiens

Row | Compound | GI50 (CCRF-CEM) | Activity (NCI-H460) | Activity (MCF7) | GI50 (MOLT-4) | GI50 (SNB-19) | GI50 (SR) | GI50 (HL-60) | Activity (SF-268) | GI50 (T47D)
1 | COc1cc2c(cc1OCc1ccccc1)N=C[C@@H]1C/C(=C\C(=O)NCCCN3C(=O)c4cccc5cccc(c45)C3=O)CN1C2=O | 62 nM | 0% | 0% | 55 nM | 80 nM | < 10 nM | 91 nM | 1% | 34 nM
2 | COc1cc2c(cc1OCc1ccccc1)N=C[C@@H]1C/C(=C\C(=O)NCCN3C(=O)c4cccc5cccc(c45)C3=O)CN1C2=O |  | 101% | 89% |  |  |  |  | 95% | 
3 | COc1cc2c(cc1OCCCN1C(=O)c3cccc4cccc(c34)C1=O)N=C[C@@H]1C/C(=C\C(=O)NCCCN3C(=O)c4cccc5cccc(c45)C3=O)CN1C2=O |  | 102% | 86% |  |  |  |  | 97% | 
